Screening data deposited in PubChem BioAssay by Johns Hopkins Ion Channel Center.
The list is not random: actives were taken first. Their share in the collection is about 3.1%.
KCNQ1 block: human KCNQ1 channel inhibition; P51787; CHO-K1 KCNQ1, FluxOR thallium flux fluorescence; stronger effect = higher value; B-score at 10 µM; actives 1.3% (n = 310,000); AID 2642;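 active = compounds whose thallium flux B-score, printed positive for inhibition, exceeds three library SD while starting fluorescence stays within three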;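 note: channel opened by potassium depolarization with thallium stimulus after 20 min compound exposure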
KCNQ1 pot: human KCNQ1 channel potentiation or activation | AID 2648 | actives 0.35% (n = 310,000) | CHO-K1 KCNQ1, thallium flux FluxOR fluorescence; stronger effect = higher value | B-score at 10 µM;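 active = fluorescence ratio B-score, a plate-corrected score, at least three library SD, with initial intensity B-score within 5 SD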
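Test system: CHO-K1 cells stably expressing KCNQ1 / Medium: assay buffer / Also added: depolarizing K+/Tl+ stimulus, K2SO4 and Tl2SO4 each 12.5 mM in 5x stock / Incubation: 90 min dye loading and 20 min compound exposure, both at room temperature / Signal: thallium influx via FluxOR fluorescence, kinetic imaging / Evaluation: B score of baseline-normalized fluorescence ratio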
KCNK9 inh: blocks the human KCNK9 two-pore domain potassium channel | B-score at 10 µM | HEK293 KCNK9, FluxOR thallium flux fluorescence; stronger effect = lower value | AID 488922 | Q9NPC2 | actives 1.2% (n = 310,000);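 active = ratio B-score over 3 SD below the library mean, with starting fluorescence within 5 SD of its mean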;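 note: negative B-score means less thallium flux so channel inhibition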
KCNK3 inh: human KCNK3 channel inhibition, primary screen; O14649; actives 0.84% (n = 340,000); CHO-KCNK3 thallium flux, FluxOR fluorescence; stronger effect = lower value; B-score at 10 µM; AID 602410;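 active = B-score under library mean minus 4 SD, starting fluorescence ratio at most library mean plus 5 SD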;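 note: more negative B-score means stronger inhibition of thallium flux through KCNK3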
hERG protect: shields human hERG channel from block by proarrhythmic agents | Q12809 | CHO-hERG, FluxOR thallium flux, dofetilide IC70 present | activation (rescue from dofetilide block), less the hit threshold, % at 10 µM | actives 0.51% (n = 310,000);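 active = activation above the mean of controls blocked by dofetilide plus 5 SD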;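 note: thallium influx through hERG after potassium depolarization seen as dye fluorescence rise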
KCNK9 block conf: confirmation of human KCNK9 potassium channel inhibitors | actives 43% (n = 4,900) | inhibition, % at 10 µM | HEK293 KCNK9 cells, FluxOR thallium flux fluorescence | shares compounds with KCNK9 inh;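 active = thallium signal inhibited by more than 5 SD of the compound-free buffer control wells, on both duplicate plates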;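 note: 0% = assay buffer control wells without compound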
Kir2-1 spec: selectivity of KCNK9 modulators against mouse Kir2.1; shares compounds with KCNK9 inh; Kir2.1 cells, FluxOR thallium flux fluorescence; inhibition, % at 10 µM; actives 4% (n = 4,900);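 active = thallium signal drop more than 5 SD beyond the mean of the no-compound control wells, seen in both duplicate plates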;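 note: signal is fluorescence rise after thallium addition divided by baseline fluorescence; plate controls were assay buffer only for no effect and full block by chlorpromazine control for full effect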
KCNK9 uninduced: non-induced cell nonspecific activity of KCNK9 modulators; shares compounds with KCNK9 inh; non-induced KCNK9-HEK293, FluxOR thallium flux; inhibition, % at 10 µM; actives 40% (n = 4,900); AID 492997;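 active = thallium signal drop beyond 5 SD of the untreated control mean, on both duplicate plates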;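 note: plate controls were buffer only IC0 wells for no effect and SID17386958 at its maximal inhibitory level for full effect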
Starred values were filed as active, the others as inactive; i = inactive; . = not tested or not shown.

SMILES	KCNQ1 block	KCNQ1 pot	KCNK9 inh	KCNK3 inh	hERG protect	KCNK9 block conf	Kir2-1 spec	KCNK9 uninduced
CN(c1ccccc1)S(=O)(=O)c1ccc(NC(=O)c2ccccc2)cc1	i	i	i	i	-10.2	.	.	.
COc1ccc(-c2nn(C)c3sc(C(=O)NCc4ccco4)cc23)cc1OC	i	i	i	i	-0.8	.	.	.
COC(=O)C(C)Oc1cc(C)ccc1COc1ccc(-n2nc(C)n(C(F)F)c2=O)cc1 (centres undefined)	i	i	i	i	-8.5	i	i	i
CCc1nc2c(c(=O)[nH]1)C1(CCCC1)Cc1ccccc1-2	i	i	i	i	0.3	.	.	.
O=C(C(c1ccccc1)c1ccccc1)N1CCCc2ccccc21	i	i	-11*	i	-11.2	43.5%*	i	42.5%*
COc1ccccc1NC(=O)C12CC3CC(C1)CC(c1ccc(C)cc1)(C3)C2	i	i	i	i	-12.0	i	i	i
CCCC(C)C(=O)Nc1nc(C)c(-c2csc(Nc3cc(OC)ccc3OC)n2)s1 (centres undefined)	i	i	-18*	i	-21.7	46.5%*	i	i
CC(C)CNC(=O)c1oc2ccccc2c1COc1ccccc1	i	i	i	i	-9.2	i	i	i
c1ccc(COc2ncnc3c2ncn3CCCNCC2CCCO2)cc1 (centres undefined)	.	.	.	i	.	.	.	.
CCN(C(=O)c1ccco1)c1nc(CC(=O)Nc2ccc(Cl)cc2)cs1	i	i	i	i	-0.1	.	.	.
CCOc1ccc(NS(=O)(=O)c2ccc(C(=O)N3CCCCCC3)cc2)cc1	i	i	i	i	-10.9	i	i	i
Cc1ccc(C=NNc2nc3c([nH]2)c(=O)n(C)c(=O)n3C)cc1	.	.	.	i	.	.	.	.
CCOC(=O)c1c(NC(=O)CSc2nc3ccccc3o2)sc(C)c1C	i	i	i	i	-12.3	.	.	.
Cc1c(C(=O)N2CCCCC2)c(S(=O)(=O)N2CCC(C)CC2)c(C)n1C	i	i	i	i	-4.0	.	.	.
CC(C)n1nc(C(=O)Nc2cccc(S(=O)(=O)N3CCCCC3)c2)c2ccccc2c1=O	.	.	.	i	.	.	.	.
O=C(N/N=C/c1ccc(N2CCOCC2)s1)c1ccccc1Cl	i	i	i	i	-11.3	.	.	.
CCN(CC)S(=O)(=O)c1ccc(N2CCN(C)CC2)c(NC(=O)CN2C(=O)NC3(CCCCC3)C2=O)c1	.	.	.	i	.	.	.	.
CC(C)(C)n1nnnc1C(c1cccs1)N(Cc1cccnc1)Cc1ccccc1Cl (centres undefined)	i	i	-19.2*	i	-8.7	70.0%*	i	54.5%*
COc1cc(/C=C2/C(=O)N(c3ccc(C(=O)O)cc3)N=C2C)cc(OC)c1O	i	i	i	i	-11.8	.	.	.
O=C(Oc1ccc2ccc(=O)oc2c1)c1ccccc1	i	i	i	i	-10.8	.	.	.
CC(C)c1ccc(NC(=O)COC(=O)C2CCCCC2)cc1	.	.	.	i	.	.	.	.
c1ccc2cc(OCCOCCOc3ccc4ccccc4c3)ccc2c1	i	i	i	i	-11.7	i	i	i
COc1cc(C)ccc1OCc1cc(C(=O)N2CCC(c3ccc(F)cc3)C2)no1 (centres undefined)	i	i	i	i	-7.5	i	i	i
CCOC(=O)C1C(=O)C=C(c2ccc(C)cc2)CC1c1ccccc1 (centres undefined)	i	i	i	i	-16.4	.	.	.
Cc1ccc(N2CCN(S(=O)(=O)c3ccc(Cl)s3)CC2C)cc1 (centres undefined)	i	i	i	i	-9.2	i	i	i
